Source: PubChem BioAssay (Johns Hopkins Ion Channel Center)
RGS4 inh: RGS4 inhibitors, primary screen, cell-based, HEK293 M3R inducible RGS4, calcium flux. Fluo-4 calcium flux; active compounds read high; triggered by carbachol at its EC20. B-score at 10 µM. hit rate 0.45% among 310,000. AID 463165, 2010;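 active = B-score, a plate-corrected calcium signal, over three deviations above library mean, with baseline fluorescence within five deviations of library mean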;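 note: RGS4 expression induced by doxycycline in cells with stable M3 receptor; B-score is computed from the integrated fluorescence ratio over baseline after carbachol; higher B-score means a larger calcium signal and so more RGS4 inhibition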
Target sequence (P49798 whole entry, looked up): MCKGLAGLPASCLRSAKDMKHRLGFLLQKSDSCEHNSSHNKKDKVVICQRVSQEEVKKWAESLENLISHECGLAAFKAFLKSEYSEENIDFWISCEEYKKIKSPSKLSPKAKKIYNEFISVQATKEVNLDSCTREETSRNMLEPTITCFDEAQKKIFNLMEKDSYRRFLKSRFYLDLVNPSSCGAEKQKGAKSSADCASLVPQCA
MrgX1 allo act: positive allosteric modulators of MrgX1, primary screen, HEK293 cells, Fluo-4 calcium flux | B-score at 10 µM | Mas-related G-protein coupled receptor member X1 (Homo sapiens), Q96LB2 | FDSS; active compounds read high | hit rate 0.63% among 310,000;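 active = plate-corrected calcium response at least 3 library SD above typical, normal starting fluorescence, not activating the receptor alone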;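 note: compound read alongside a low EC10 to EC30 dose of BAM8-22 agonist; peak minus trough fluorescence over baseline measured at the second addition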
Target sequence (Q96LB2 whole entry, looked up): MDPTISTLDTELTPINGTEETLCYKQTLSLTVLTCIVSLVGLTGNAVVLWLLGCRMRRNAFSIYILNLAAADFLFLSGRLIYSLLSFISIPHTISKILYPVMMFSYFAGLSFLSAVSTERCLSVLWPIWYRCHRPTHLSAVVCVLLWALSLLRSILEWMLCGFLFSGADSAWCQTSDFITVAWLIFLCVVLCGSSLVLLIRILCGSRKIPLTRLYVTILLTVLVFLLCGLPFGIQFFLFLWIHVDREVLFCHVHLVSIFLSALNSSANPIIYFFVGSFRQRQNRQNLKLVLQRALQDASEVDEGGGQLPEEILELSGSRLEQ
MrgX1 ag: agonists of human MrgX1 receptor, primary screen, HEK293 cells, Fluo-4 calcium flux | B-score at 10 µM | Mas-related G-protein coupled receptor member X1 (Homo sapiens), Q96LB2 | Fluo-4 calcium fluorescence, agonist mode; active compounds read high | AID 588627, 2011 | hit rate 0.44% among 310,000;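 active = calcium response B-score plate-corrected fluorescence ratio at least 3 library SD, with starting fluorescence B-score inside 5 SD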
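Test system: HEK293 cells stably expressing human MrgX1 receptor; amount: 15,000 cells per well; doses: compound delivered in addition one of three; times: overnight plating before 1 h dye loading; detection: Fluo-4 NW calcium-flux fluorescence, kinetic read; read-out basis: B-scored fluorescence response ratio; controls: positive and negative controls per plate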
MrgX1 antagonist: antagonists of human MrgX1 receptor, primary screen, HEK293 cells, Fluo-4 calcium flux | Mas-related G-protein coupled receptor member X1 (Homo sapiens), Q96LB2 | hit rate 1.3% among 310,000 | BAM8-22 antagonism; active compounds read low | AID 588676, 2011 | B-score at 10 µM;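 active = calcium-response B-score plate-corrected more than 3 library SD below zero, starting fluorescence within 5 deviations, no agonist response on first addition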;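 note: peak minus trough fluorescence over baseline after final BAM8-22 challenge near maximal dose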
RGS4 act: RGS4 potentiators or activators, primary screen, cell-based, HEK293 M3R inducible RGS4, calcium flux. carbachol calcium flux Fluo4; active compounds read low. B-score at 10 µM. hit rate 0.92% among 310,000. AID 463111, 2010;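 active = B-score of the integrated calcium signal more than 4 SD below the library mean, with starting fluorescence not abnormally high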;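 note: negative B-score means reduced calcium response which marks RGS4 activation or potentiation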
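Detection: kinetic calcium fluorescence imaging with Fluo4-AM dye, 2 µM / Material: HEK293 cells with stable M3R and inducible RGS4 / Schedule: recording 10 s baseline at 1 Hz, 100 s post-agonist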
Active calls of the source: *; i = inactive; . = no result given. Shown are actives, neighbours in structure and some others; about 3.5% of the full set was active somewhere.

SMILES | RGS4 inh | MrgX1 allo act | MrgX1 ag | MrgX1 antagonist | RGS4 act
CC(NCc1cccs1)c1ccccc1 (stereo not given) | i | i | i | i | i
O=c1c2ccc(Cl)cc2nc(-c2cccc(C(F)(F)F)c2)n1O | i | i | 46.7* | i | i
COc1cccc2c1OCC(C(=O)Nc1nccs1)=C2 | i | i | 28* | i | i
CCOc1ccc(NC2OCC(O)C(O)C2O)c([N+](=O)[O-])c1 (stereo not given) | i | i | i | -5.15* | i
CCn1ccc(-c2ccccc2)c(C#N)c1=O | i | i | i | i | i
COc1ccc(-n2c(SCC(=O)N3CCC(C(=O)O)CC3)nc3ccccc3c2=O)cc1OC | i | i | i | i | i
CN(C(=O)C1CCC(=O)N(C2CC2)C1)C1CCCCC1 (stereo not given) | i | i | i | i | i
O=C(/C=C/c1cccc([N+](=O)[O-])c1)c1ccco1 | i | i | 55.6* | i | i
CSc1ccccc1OCc1cc(C(=O)NCCc2ccco2)no1 | i | i | i | i | i
O=C(NN1C(=O)/C(=C/c2ccc(O)cc2)SC1=S)c1ccccc1O | i | i | i | -7.79* | i
CN(C(=O)CC1C(=O)NCCN1CC1CCCCC1)C1CCOCC1 (stereo not given) | i | i | i | i | i
CN1C2CCC1/C(=C\c1ccc(F)cc1)C(=O)/C2=C/c1ccc(F)cc1 | i | 7.03* | i | i | i
COc1ccc(NC(=O)CC2C(=O)N(c3ccc(Cl)cc3)C(=S)N2NC(=O)c2cccc(F)c2)cc1 (stereo not given) | i | i | i | i | i
Cc1ccccc1NC(=S)N1CCN(Cc2ccc3c(c2)OCO3)CC1 | i | i | i | i | i
CCOC(=O)c1c(-c2ccc(OC)cc2)oc2cc(Br)c(O)cc12 | i | i | i | i | i
COCCCNC(=S)N1CCN(c2nc(-c3ccc(F)cc3)cs2)CC1 | i | i | i | i | i
CCOCCOC(=O)C(C)Oc1ccc(Oc2nc(Cl)ccc2Cl)cc1 (stereo not given) | i | i | i | -8.48* | i
CC[C@H]1CC2CN3CCc4c([nH]c5c([C@H]6C[C@H]7[C@H](CC)CN(C)[C@@H](Cc8c6[nH]c6ccccc86)[C@H]7C(=O)OC)c(OC)ccc45)C(C(=O)OC)(C2)C13 | 8.78* | i | i | i | i
Cc1ccc(S(=O)(=O)Nc2c(O)ccc3ccccc23)cc1 | i | i | 46.7* | i | i
Cc1cccc(-n2ncc3c(NC(C)C)ncnc32)c1 | i | i | i | i | i
O=C(Nc1ccc(Br)c2ccccc12)c1ccc2ccccc2c1O | i | i | i | i | -7.5*
O=[N+]([O-])c1ccc(N2CCOCC2)cc1O | i | i | i | i | i
O=c1n(-c2ccc(Br)cc2)cnn1-c1ncccc1[N+](=O)[O-] | i | i | i | i | i
CC(C)N(CCCNC(=O)c1ccc(CS(=O)(=O)c2c(Cl)cccc2Cl)o1)Cc1ccccc1 | i | i | i | i | -8.59*
CCN1C(=O)/C(=C\c2ccc(-c3cccc(C(=O)OC)c3)o2)SC1=Nc1ccc(C(=O)O)cc1 | i | i | i | -6.53* | i
SMILES | RGS4 inh | MrgX1 allo act | MrgX1 ag | MrgX1 antagonist | RGS4 act
CCOC(=O)N1CCN(C(=O)c2ccc(Cn3c(=S)[nH]c4ccc(Br)cc4c3=O)cc2)CC1 | i | i | i | -5.6* | i
N#CCCCN1C(=O)C(=C(C#N)C#N)c2ccccc21 | i | i | 32.9* | i | i
CCN(CC)c1ccc(/C=C2\C(=N)N3N=C(CC(=O)N4CCOCC4)SC3=NC2=O)cc1 | i | i | 28.3* | i | i
Cc1cc(C(=O)CN2C(=O)NC(C)(c3cccc(Br)c3)C2=O)c(C)n1Cc1ccco1 (stereo not given) | i | i | i | i | i
CCC(NC(=O)Cc1c(C)c2cc3c(cc2oc1=O)OC(C)(C)CC3)C(=O)O (stereo not given) | i | i | i | i | i
Cc1nc(NCC(c2ccccc2)N(C)C)c2c(C)c(C)sc2n1 (stereo not given) | i | i | i | i | -9.54*
COc1ccc(Oc2ccc(/C=C/C(=O)c3ccc(O)cc3)cc2[N+](=O)[O-])cc1 | i | i | i | -5.38* | i
Cc1nc([N+](=O)[O-])cn1Cc1cccc2ccccc12 | i | i | i | i | i
CC1(c2ccc(OC(F)F)cc2)NC(=O)N(CC(=O)Nc2cccc(F)c2)C1=O (stereo not given) | i | i | i | -6.15* | i
CCOc1ccc(/C=C2\SC(=S)N(N3C(=O)C4CC4C3=O)C2=O)cc1 (stereo not given) | i | i | i | i | i
O=C(Nc1ccc(O)cc1)c1cccc(Oc2ccc([N+](=O)[O-])cc2)c1 | i | i | i | -5.95* | i
Cc1ccc(C(=O)NNC(=O)c2ccc(SCC3CCCO3)c([N+](=O)[O-])c2)cc1 (stereo not given) | i | i | i | -6.68* | i
COc1ccc(CN2C(=O)c3cccnc3C2=O)cc1S(=O)(=O)N(C)c1cccc(C)c1 | i | i | i | i | i
COc1cccc(C(=O)O/N=C(\N)c2ccc(C)cc2)c1 | i | i | i | i | i
Cc1cc(C)c2nc(NNC(=O)c3ccc(S(=O)(=O)N4CCCC(C)C4)cc3)sc2c1 (stereo not given) | i | i | i | i | i
C/C(=N\NC(=O)c1cccc(Cl)c1)C1C(=O)c2ccccc2C1=O | i | 18.2* | i | i | i
COC(=S)Nc1cccc(C(F)(F)F)c1 | i | i | i | i | i
COc1ccc2[nH]cc(/C=C/c3cc[n+](C)cc3)c2c1 | i | i | i | -7.9* | i
CC1(C)CC(=O)c2cn3nc(C(F)(F)F)nc3nc2C1 | i | i | i | i | i
CC1CC(C)CN(C(=O)c2ccc3c(c2NCCO)C(=O)c2ccccc2C3=O)C1 (stereo not given) | i | 13.9* | i | i | i
Cc1ccc(Cn2nc(C)c(NC(=O)CSc3n[nH]c(C)c3[N+](=O)[O-])c2C)cc1 | i | i | i | -5.98* | i
CCOc1c(C=C(C#N)C#N)c2ccccc2n1CC | i | i | i | -5.39* | i
CCc1nc2ccccc2c(=O)n1/N=C/c1ccc(OC)cc1 | i | i | i | i | i
CC(=O)C(=Nc1ccccc1Cl)NNc1ccc(Cl)cc1 | i | i | i | i | -10.6*
